From ChEMBL document CHEMBL1671864, “First assessment in humans of the safety, tolerability, pharmacokinetics, and ex vivo pharmacodynamic antimalarial activity of the new artemisinin derivative artemisone” (Antimicrob Agents Chemother, 2008) come the findings set out here.

Series [1] relates to Plasma. Nature of the series: Cmax in healthy human plasma assessed as metabolite BAY 78-1787 Cmax at 80 mg, po administered as single ascending doses during 10 hrs overnight fasting state. In kind it is ADME, organism-based. Also on record: dose 80 mg, route oral. The following applies: in vivo. Put shortly: (§1)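 Healthy Caucasian male volunteers, single oral dose of 80 mg as four 20-mg immediate-release tablets, taken with 240 ml water after a 10-h overnight fast. Lithium-heparin venous blood was drawn predose and at 0.25–14 h, and plasma was stored frozen. Metabolites M1/M2/M3 were measured by LC/MS-MS (positive-ion MRM, deuterated internal standard). Noncompartmental analysis, AUC by log-linear trapezoidal rule extrapolated to infinity (Clast/kel), geometric means.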

Series [2] relates to Plasma. Kind of series: AUC (0 to infinity) in healthy human plasma assessed as metabolite BAY 78-1787 AUC (0 to infinity) at 80 mg, po administered as single ascending doses during 10 hrs overnight fasting state. The series is classed as ADME, organism-based. Further details: dose 80 mg, time infinity, route oral. The note with it: in vivo. Put shortly: as §1
For series [3], the system named is Plasma. Nature of the series: Half-life in healthy human plasma assessed as metabolite BAY 78-1787 half-life at 80 mg, po administered as single ascending doses during 10 hrs overnight fasting state. The series is classed as ADME, organism-based. The following applies: in vivo. Put shortly:
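Healthy Caucasian male volunteers, single oral dose with 240 ml water after a 10-h overnight fast. Heparinised venous blood was drawn predose and at 0.25–14 h. Plasma was stored frozen. Parent drug and metabolites M1–M3 were measured by LC/MS-MS (MRM, deuterated internal standard). Noncompartmental analysis gave Cmax observed, t1/2 = 0.693/kel (terminal regression) and MRT = AUMC/AUC. Values are geometric means.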

Series [4] relates to Plasma. Kind of series: Ratio of AUC (0 to infinity) for metabolite BAY 78-1787 to AUC (0 to infinity) for compound in healthy human plasma at 40 mg, po administered as single dose for 3 days measured after 1 day. In kind it is ADME, organism-based. The note with it: in vivo, 24 h. Put shortly:
(§2)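 Healthy Caucasian men (8 active, 4 placebo per dose) dosed with tablets daily for 3 days after 10-h fast. Plasma sampled 0.25–14 h after first and last doses. Parent and metabolites M1–M3 measured by LC/MS-MS (200 µl plasma). Metabolic ratio is metabolite AUC0-∞ divided by parent AUC0-∞ (log-linear trapezoidal, extrapolated by last concentration/kel). First vs third dose compared by paired t test.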

For series [5], the system named is Plasma. Nature of the series: Ratio of AUC (0 to infinity) for metabolite BAY 78-1787 to AUC (0 to infinity) for compound in healthy human plasma at 40 mg, po administered as single dose for 3 days measured after 3 days. The series is classed as ADME, organism-based. The note with it: in vivo, 72 h. Put shortly: as §2
For series [6], the system named is Plasma. Kind of series: Ratio of AUC (0 to infinity) for metabolite BAY 78-1787 to AUC (0 to infinity) for compound in healthy human plasma at 80 mg, po administered as single dose for 3 days measured after 1 day. In kind it is ADME, organism-based. The note with it: in vivo, 24 h. Put shortly:
as §2

For series [7], the system named is Plasma. Nature of the series: Ratio of AUC (0 to infinity) for metabolite BAY 78-1787 to AUC (0 to infinity) for compound in healthy human plasma at 80 mg, po administered as single dose for 3 days measured after 3 days. The series is classed as ADME, organism-based. The following applies: in vivo, 72 h. Put shortly:
as §2

The test system of series [8] is Plasmodium falciparum. Kind of series: Antimalarial activity against Plasmodium falciparum K1 in human plasma assessed as inhibition of hypoxanthine uptake by intraerythrocytic malaria parasites by hypoxanthine incorporation assay. The series is classed as functional, organism-based. Put shortly: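 K1 or TM90-C2A parasites were sorbitol-synchronized and cultured in RPMI 1640. Drug was diluted in drug-free human serum (0.04–40 ng/ml) or subject plasma was diluted twofold (8–8,192). Parasites were added at 2% hematocrit, 1% parasitemia (>95% rings), and [3H]hypoxanthine uptake was measured over 48 h. IC50 or ID50 came from concentration or dilution-response curves. Equivalent concentration = ID50 × IC50.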

Series [9] has as its system Plasma. Kind of series: Cmax in healthy human plasma assessed as metabolite BAY 78-1787 Cmax at 40 mg, po administered as two 20 mg immediate release tablets daily for 3 days during 10 hrs overnight fasting state measured after 1 day. In kind it is ADME, organism-based. Also on record: dose 40 mg, route oral. The following applies: in vivo, 24 h. The method, boiled down: (§3)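 Healthy Caucasian male volunteers took 40 mg (two 20-mg IR tablets) or 80 mg (four tablets) orally once daily for 3 days, with 240 ml water after a 10-h fast. Plasma was sampled predose to 14 h after the first and last doses. M1/M2/M3 were quantified by LC/MS-MS MRM against a D4-labelled internal standard. Cmax was read from observed data and AUC by log-linear trapezoidal rule, noncompartmental, geometric means.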

Series [10] deals with Plasma. Kind of series: Cmax in healthy human plasma assessed as metabolite BAY 78-1787 Cmax at 40 mg, po administered as two 20 mg immediate release tablets daily for 3 days during 10 hrs overnight fasting state measured after 3 day. In kind it is ADME, organism-based. Further details: dose 40 mg, route oral. The note with it: in vivo, 72 h. The method, boiled down:
as §3

In series [11] the test system is Plasma. Kind of series: AUC in healthy human plasma assessed as metabolite BAY 78-1787 AUC at 40 mg, po administered as two 20 mg immediate release tablets daily for 3 days during 10 hrs overnight fasting state measured after 1 day. The note with it: in vivo. The series is classed as ADME, organism-based. Further details: dose 40 mg, time < 10 hr, route oral. Put shortly: as §3

Series [12] has as its system Plasma. Nature of the series: AUC in healthy human plasma assessed as metabolite BAY 78-1787 AUC at 40 mg, po administered as two 20 mg immediate release tablets daily for 3 days during 10 hrs overnight fasting state measured after 3 day. Also on record: time < 10 hr, dose 40 mg, route oral. The following applies: in vivo. The series is classed as ADME, organism-based. Put shortly:
as §3

The test system of series [13] is Plasma. Kind of series: Tmax in healthy human plasma assessed as metabolite BAY 78-1787 Tmax at 40 mg, po administered as two 20 mg immediate release tablets daily for 3 days during 10 hrs overnight fasting state measured after 1 day. In kind it is ADME, organism-based. The note with it: in vivo, 24 h. The method, boiled down: (§4)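 Healthy Caucasian men (8 active, 4 placebo per dose) dosed with tablets daily for 3 days after 10-h fast. Lithium-heparin plasma sampled predose and 0.25–14 h after day-1 and day-3 doses, stored frozen. Parent and M1–M3 quantified by LC/MS-MS in positive-ion MRM. Tmax taken directly from observed individual data.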

The subject of series [14] is Plasma. Nature of the series: Tmax in healthy human plasma assessed as metabolite BAY 78-1787 Tmax at 40 mg, po administered as two 20 mg immediate release tablets daily for 3 days during 10 hrs overnight fasting state measured after 3 day. In kind it is ADME, organism-based. The note with it: in vivo, 72 h. Put shortly: as §4
The subject of series [15] is Plasma. Nature of the series: Half life in healthy human plasma assessed as metabolite BAY 78-1787 Half life at 40 mg, po administered as two 20 mg immediate release tablets daily for 3 days during 10 hrs overnight fasting state measured after 1 day. In kind it is ADME, organism-based. The following applies: in vivo, 24 h. The method, boiled down:
(§5)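 Healthy Caucasian males took tablets once daily for 3 days with 240 ml water after a 10-h fast. Heparinised blood was drawn predose and at 0.25–14 h after the first and last doses. Plasma parent drug and metabolites M1–M3 were measured by LC/MS-MS (MRM, deuterated internal standard). Noncompartmental analysis gave Cmax observed, t1/2 = 0.693/kel and MRT = AUMC/AUC. Values are geometric means.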

Series [16] deals with Plasma. Nature of the series: Half life in healthy human plasma assessed as metabolite BAY 78-1787 Half life at 40 mg, po administered as two 20 mg immediate release tablets daily for 3 days during 10 hrs overnight fasting state measured after 3 day. The series is classed as ADME, organism-based. The following applies: in vivo, 72 h. The method, boiled down: as §5
In series [17] the test system is Plasma. Kind of series: Cmax in healthy human plasma assessed as metabolite BAY 78-1787 Cmax at 80 mg, po administered as four 20 mg immediate release tablets daily for 3 days during 10 hrs overnight fasting state measured after 1 day. The series is classed as ADME, organism-based. Also on record: dose 80 mg, route oral. The following applies: in vivo. Put shortly:
as §3

For series [18], the system named is Plasma. Kind of series: Cmax in healthy human plasma assessed as metabolite BAY 78-1787 Cmax at 80 mg, po administered as four 20 mg immediate release tablets daily for 3 days during 10 hrs overnight fasting state measured after 3 day. In kind it is ADME, organism-based. Further details: dose 80 mg, route oral. The following applies: in vivo, 72 h. Put shortly:
as §3

Series [19] concerns Plasma. Kind of series: AUC in healthy human plasma assessed as metabolite BAY 78-1787 AUC at 80 mg, po administered as four 20 mg immediate release tablets daily for 3 days during 10 hrs overnight fasting state measured after 1 day. The series is classed as ADME, organism-based. Further details: dose 80 mg, time < 10 hr, route oral. The note with it: in vivo. The method, boiled down:
as §3

In series [20] the test system is Plasma. Kind of series: AUC in healthy human plasma assessed as metabolite BAY 78-1787 AUC at 80 mg, po administered as four 20 mg immediate release tablets daily for 3 days during 10 hrs overnight fasting state measured after 3 day. In kind it is ADME, organism-based. Further details: dose 80 mg, time < 10 hr, route oral. The following applies: in vivo. The method, boiled down:
as §3

In series [21] the test system is Plasma. Kind of series: Tmax in healthy human plasma assessed as metabolite BAY 78-1787 Tmax at 80 mg, po administered as four 20 mg immediate release tablets daily for 3 days during 10 hrs overnight fasting state measured after 1 day. The series is classed as ADME, organism-based. The note with it: in vivo, 24 h. Put shortly: as §4
The test system of series [22] is Plasma. Kind of series: Tmax in healthy human plasma assessed as metabolite BAY 78-1787 Tmax at 80 mg, po administered as four 20 mg immediate release tablets daily for 3 days during 10 hrs overnight fasting state measured after 3 day. The series is classed as ADME, organism-based. The following applies: in vivo, 72 h. The method, boiled down: as §4
For series [23], the system named is Plasma. Nature of the series: Half life in healthy human plasma assessed as metabolite BAY 78-1787 Half life at 80 mg, po administered as four 20 mg immediate release tablets daily for 3 days during 10 hrs overnight fasting state measured after 1 day. The series is classed as ADME, organism-based. The note with it: in vivo, 24 h. Put shortly:
as §5

Series [24] deals with Plasma. Nature of the series: Half life in healthy human plasma assessed as metabolite BAY 78-1787 Half life at 80 mg, po administered as four 20 mg immediate release tablets daily for 3 days during 10 hrs overnight fasting state measured after 3 day. In kind it is ADME, organism-based. The following applies: in vivo, 72 h. Put shortly:
as §5

In brackets after ≈: the same amount, converted by molar mass.

One may read the Cmax as the highest concentration seen after dosing. As usually defined, the AUC is concentration integrated over time. As usually defined, the IC50 is the concentration that gives 50% inhibition. One may read the Tmax as the time at which the peak concentration occurs. With `C[C@H]1[C@H](N2C=CS(=O)(=O)CC2)O[C@@H]2O[C@]3(C)CC[C@H]4[C@H](C)CC[C@@H]1[C@@]24OO3`, the Cmax turned out to be 121.1 ng/mL in series [1]; 51.7 ng/mL in series [9]; 47.8 ng/mL in [10]; 112.6 ng/mL in [17]; 85.3 ng/mL in series [18]. Further, the AUC worked out at 315.4 ng·h/mL in [2]; 112.6 ng·h/mL in series [11]; 112.3 ng·h/mL in [12]; 296 ng·h/mL in [19]; 255.2 ng·h/mL in series [20]. Besides, the t1/2 in [3] was 2.78 h; in series [15], 1.9 h; in series [16], 1.54 h; in series [23], 2.13 h; in series [24], 1.63 h. Moreover, the Ratio was found to be 0.63 in series [4], 0.62 in series [5], 0.89 in [6] and 0.79 in [7]. Moreover, in [8], the half-inhibitory concentration (IC50) is 1.7 ng/mL (≈ 4.26 nM). Moreover, the Tmax in series [13] worked out at 1.75 h; in series [14] it was 1.75 h; in series [21], 2 h; in series [22], 1.5 h.
